In the library only some 0.6% were active in any assay of this set; here they are far more common.
DDE Tn7 FP inh = inhibitors of Tn7 peptide binding to human fibrin DD(E). inhibition, % at 8.3 µM. FP displacement of FITC-Tn7 peptide from fibrin DD(E); 0% = median of compound wells per plate. 370,000 compounds, 0.13% hits. P02675;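 active means inhibition above the mean of compounds falling within the control limits plus 3 SD of them, cut at about 14% in these data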;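 further: 0% = plate median of compound wells and 100% = 10 µM Aha-Tn7 peptide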
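Assay system: Human clot-derived fibrin DD(E) complex | Buffer or medium: Tris/NaCl/CaCl2 buffer, pH 7.8 | Repeats: One replicate per compound | Benchmarks: Aha-Tn7 high control | Measure: % inhibition scaled between sample-field median and high-control FP | Schedule: 10 min plus 3 h, room temperature | Signal: Fluorescence polarization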
C-LANA FP = blocks KSHV LANA C-terminal domain binding to DNA; inhibition, % at 9 µM; 340,000 compounds, 0.078% hits; MBP-C-LANA/FAM-LBS DNA binding, fluorescence polarization;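 active means highest replicate inhibition at or above 60% at 9 µM, even if other replicates fall short; inactive means all replicates below 60% inhibition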;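 further: 0% = neutral control wells and 100% = 4 µM acridine orange control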
DDE Tn6 FP inh = DD(E)-Tn6 binding inhibition, primary FP screen; 370,000 compounds, 0.21% hits; inhibition, % at 8.3 µM; AID 720509; Fibrin DD(E) TRITC-Tn6 fluorescence polarization displacement;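 active means inhibition above a per-campaign cutoff: mean of compounds within control limits plus 3 SD, cut at about 15% in these data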;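 further: 0% = median of all compound wells on the plate and 100% = blocking peptide control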
Keap1 Nrf2 FP = Keap1-Nrf2 (human) interaction inhibition | inhibition, % at 9.4 µM | AID 504523 | Q14145 | 340,000 compounds, 0.15% hits | Keap1 Kelch-Nrf2 peptide fluorescence polarization, 1536-well; in the data active means inhibition above about 12%; inconclusive means no clear call, values can overlap the other calls; inactive means below about 7.3%;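 further: human Keap1 Kelch domain with fluorescein labeled Nrf2 9mer peptide probe; 0% = neutral control wells and 100% = peptide positive control; higher means more block of Keap1 binding to Nrf2 peptide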
Target sequence (Q14145 whole entry, looked up, the tested form may be a part): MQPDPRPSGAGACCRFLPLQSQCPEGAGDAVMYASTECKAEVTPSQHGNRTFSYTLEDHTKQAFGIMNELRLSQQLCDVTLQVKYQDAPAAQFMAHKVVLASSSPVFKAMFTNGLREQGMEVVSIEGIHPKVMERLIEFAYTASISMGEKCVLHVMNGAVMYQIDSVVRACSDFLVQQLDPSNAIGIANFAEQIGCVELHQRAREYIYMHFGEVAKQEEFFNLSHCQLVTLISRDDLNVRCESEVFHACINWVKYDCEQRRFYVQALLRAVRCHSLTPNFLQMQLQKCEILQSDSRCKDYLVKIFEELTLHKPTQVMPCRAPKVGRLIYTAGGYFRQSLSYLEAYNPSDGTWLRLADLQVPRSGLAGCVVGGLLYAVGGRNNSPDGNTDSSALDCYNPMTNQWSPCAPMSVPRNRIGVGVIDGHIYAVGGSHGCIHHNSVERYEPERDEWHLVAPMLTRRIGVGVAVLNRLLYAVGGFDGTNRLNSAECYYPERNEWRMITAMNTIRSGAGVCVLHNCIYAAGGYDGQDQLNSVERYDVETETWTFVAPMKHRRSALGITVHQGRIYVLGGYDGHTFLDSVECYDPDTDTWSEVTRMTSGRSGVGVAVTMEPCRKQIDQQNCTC
Rtt109 Vps75 = blocks Candida albicans Rtt109/Vps75 acetyltransferase activity; inhibition, % at 34.9 µM; 330,000 compounds, 0.16% hits; purified Rtt109/Vps75, ThioGlo CoA-SH fluorescence, 4 h; AID 540336; Q5AAJ8;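 active means inhibition of at least 50% in every replicate; inconclusive means best replicate reaches 50% inhibition but some replicates fall short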
Tn6 DDE ctr = counter-screen for inhibitors of Tn6 peptide binding to fibrin DD(E); shares compounds with DDE Tn6 FP inh; TRITC-Tn6 fluorescence polarization displacement; 0% = median of compound wells, not DMSO; inhibition, % at 8.3 µM; 680 compounds, 2% hits;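 active means inhibition above the mean of test compounds lying between the control limits plus 3 SD of those, cut at about 14% in these data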;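 further: 0% = median of compound wells and 100% = wells with Aha-Tn7 blocking peptide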
DDE Tn6 confirm = confirmation of inhibitors of Tn6 binding to human fibrin DD(E) | shares compounds with DDE Tn6 FP inh | FP displacement of TRITC-Tn6 peptide from DD(E); 0% = per-plate median of test wells | inhibition, % at 8.3 µM | 680 compounds, 10% hits;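 active means inhibition above the mean of compounds lying within the control limits plus 3 SD, cut at about 16% in these data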;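 further: 100% = high control wells holding a competing inhibitor peptide at 10 µM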
Active calls of the source: *; ? = inconclusive; . = no result given.

SMILES	DDE Tn7 FP inh	C-LANA FP	DDE Tn6 FP inh	Keap1 Nrf2 FP	Rtt109 Vps75	Tn6 DDE ctr	DDE Tn6 confirm
COc1ccc(C)cc1S(=O)(=O)N1CCN(c2ccccc2)CC1	3	0	16*	-6	-5	2	2
O=C(CSc1n[nH]c(=O)n1C1CC1)Nc1ccccc1	4	0	-10	-7	-1	.	.
CN(c1ccccc1)S(=O)(=O)c1ccc(Cl)c(C(=O)Nc2ccc(-c3nc4ccccc4[nH]3)cc2)c1	11	0	39*	-8	14	-1	21*
Cc1cc(C)c(S(=O)(=O)NCCn2c(C)cc3ccccc32)c(C)c1	-8	3	56*	0	-7	-4	23*
Cc1cc(-c2n[nH]c(=S)n2N=Cc2cccc(Oc3ccccc3)c2)n[nH]1	3	.	6	.	.	.	.
O=C1CCC/C1=C/Nc1ccc2c(c1)OCO2	12	3	21*	4	-7	3	3
O=C(C1CCCCC1)N1CCN(c2ccccc2F)CC1	6	0	42*	-1	0	5	4
NS(=O)(=O)c1ccc(NC(=O)CSc2nc3ccccc3c(=O)n2-c2ccc(Br)cc2)cc1	-3	.	27*	.	.	1	8
COC(=O)c1cccc(Cn2ccc3ccc(-c4ccc5ccn(C(=O)C6CC6)c5c4)cc32)c1	-3	.	-1	.	.	.	.
COc1cc(/C=C2\SC(=S)N(C(Cc3ccccc3)C(=O)O)C2=O)ccc1O (stereo unspecified)	-7	-23	-11	-17	47	.	.
Cc1cc2ncc(S(=O)(=O)C(C)(C)C)c(N)n2n1	0	0	17*	-4	-15	8	3
Cc1cc(-c2ccccc2C(=O)O)on1	5	-1	-2	-7	10	.	.
Cc1ccc(NC(=O)CS(=O)CC(=O)Nc2ccccc2-c2ccc(C)o2)cc1 (stereo unspecified)	8	0	22*	2	-10	-1	-3
O=C(Nc1ccc(Cl)cc1)c1csc(-c2ccccc2)n1	6	-1	28*	-6	2	10	26*
Fc1cccc(Cl)c1CNc1ccc(N2CCCC2)cc1	2	0	20*	1	-5	1	1
CC1(C)c2ccccc2N2CCC(=O)NC21/C=C/c1ccco1 (stereo unspecified)	5	-3	17*	-20	12	-7	-9
Cc1ccc(C(=O)NCC(=O)OCCOc2cccc(Cl)c2)cc1	6	1	-2	0	3	.	.
COC(=O)/C(=C/Nc1ccc(O)cc1)[N+](=O)[O-]	1	-3	46*	5	9	1	-6
Cc1cc(C(C)(C)C)cc(S(=O)(=O)NCCc2ccncc2)c1C	0	0	21*	3	1	-5	-8
Cn1cccc1CC(=O)NN=C/C=C\c1ccco1	-4	.	-10	.	.	.	.
Cc1cc(CN(C)C(=O)CC2C(=O)NCCN2Cc2ccc(-c3ccccc3)cc2)on1 (stereo unspecified)	2	0	16*	-9	11	-2	-14
CN(CCO)c1cccc2c1S(=O)(=O)N(Cc1cn(Cc3cccc(C(F)(F)F)c3)nn1)Cc1ccccc1O2	2	.	-3	.	.	.	.
O=c1[nH]nc(Cc2ccc(Cl)cc2)c2ccccc12	4	-1	15*	1	3	0	-3
Cc1cc(NC(=O)c2ccc(NS(=O)(=O)c3ccc(F)cc3)cc2)no1	2	.	17*	.	.	1	-5
COc1ccc(C2C(C(=O)Nc3c(C)cccc3C)CCC(=O)N2c2ccc(OC)cc2)cc1 (stereo unspecified)	-4	.	-8	.	.	.	.
SMILES	DDE Tn7 FP inh	C-LANA FP	DDE Tn6 FP inh	Keap1 Nrf2 FP	Rtt109 Vps75	Tn6 DDE ctr	DDE Tn6 confirm
COc1ccc(S(=O)(=O)N2CCCCCC2)cc1C(=O)N(C)Cc1ccc(F)cc1	-1	0	-4	-3	4	.	.
O=C(c1ccc(Br)cc1)N1CCN(S(=O)(=O)c2ccccc2)CC1	-9	-1	16*	-5	6	-5	-11
COC(=O)c1cc(-c2cccc(C(C)C)c2)c(=O)n2c1CCC2	1	.	-2	.	.	.	.
CCO/C(C)=N/Oc1cccc(N(C)C)c1	8	.	19*	.	.	3	2
C=CCn1c(SCC(=O)Nc2ccccc2-c2ccccc2)nnc1-c1ccc(Cl)cc1	-8	.	-5	.	.	.	.
CC(c1cc(F)ccc1O)c1c[nH]c2ccccc12 (stereo unspecified)	-1	.	4	.	.	.	.
CCOC(=O)CNC(=O)Nc1cccc(Cl)c1C	-1	-1	52*	2	-6	1	-4
O=C(c1ccc(=O)oc1)N1CCOCC1	1	29	2	-3	-9	.	.
CN1C2=N[C@H](c3ccccc3)CC(=O)N2/C(=C\c2ccccc2)C1Cc1ccccc1 (stereo partly specified)	5	.	-5	.	.	.	.
O=C(Nc1ccc2c(c1)OCO2)c1c[nH]c(=O)n(-c2ccc(F)cc2)c1=O	1	0	15*	1	3	5	4
Nn1c(SCC(=O)Nc2cccc3ccccc23)nnc1-c1cc(-c2ccc(Cl)cc2)n[nH]1	2	.	6	.	.	.	.
CC(C)(C)S(=O)N1Cc2cc(C(=O)NCc3ccc4c(c3)OCO4)nc(-c3cccc(-c4cc5ccccc5o4)c3)c2[C@@H]1CCO (stereo partly specified)	-3	.	-10	.	.	.	.
Cc1cc(C)c(S(=O)(=O)NCc2ccc3c(c2)cc(C)n3C)c(C)c1	-3	1	59*	-2	-23	-4	8
CC1CCC(NC(=O)C2CCC(CNc3c(N4CCCCC4)c(=O)c3=O)CC2)CC1 (stereo unspecified)	2	0	17*	3	1	4	-7
O=[N+]([O-])c1ccc(OC[C@@H](O)CN2CCC(C(O)(c3ccccc3)c3ccccc3)CC2)c(Cl)c1	-2	.	3	.	.	.	.
CCOC(=O)C1(C)C=C(Nc2ccc(O)cc2)C(=O)N1c1ccc(O)cc1 (stereo unspecified)	3	-1	24*	-5	1	-1	-15

Bioassay records as filed in PubChem BioAssay.
